Activity calls are given as the source filed them.
Assays:
[1] = biological target: T1, C-type lectin domain family 4 member E (Mus musculus) (UniProt Q9R0Q8); assay: Agonist activity at mincle in wild type C57BL/6 mouse GM-CSF derived BMDM assessed as increase in IL-1beta release at 0.1 to 1 nmol after 24 hrs by sandwich ELISA
T1 sequence (whole entry): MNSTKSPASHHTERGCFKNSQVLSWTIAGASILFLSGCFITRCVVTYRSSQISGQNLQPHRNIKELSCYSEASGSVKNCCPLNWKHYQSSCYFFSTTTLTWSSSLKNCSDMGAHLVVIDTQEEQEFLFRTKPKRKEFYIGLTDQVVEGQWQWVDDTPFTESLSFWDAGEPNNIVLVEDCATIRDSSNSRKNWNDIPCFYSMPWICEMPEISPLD
In short: (§1)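 Wild-type or Mincle−/− C57BL/6 bone marrow was cultured 8 days with GM-CSF 50 ng/mL in complete RPMI. Macrophages were detached with Acutase and seeded on ligand-coated plates (0.1 or 1 nmol/well); LPS 100 ng/mL was used as comparator. Supernatant was taken at 24 h and TNF, IL-6, IL-1β and MIP-2 measured by sandwich ELISA. Representative of three experiments in triplicate (±SD).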

Mus musculus [2] = species: Mus musculus; assay: Adjuvant activity in immunized C57BL/6 mouse assessed as increase in OVA-specific IgG production in serum at 0.3 umol treated with ovalbumin for 7 days followed by stimulation with OVA for 7 days and restimulation with OVA measured 24 to 48 hrs post OVA challenge; assay type: functional
In short: (§2)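 Sera were taken on days 0, 7 and 14 from C57BL/6 mice sensitized s.c. with emulsion containing OVA 200 μg ± adjuvant 0.3 μmol and footpad-challenged with OVA on day 7. OVA-specific IgG, IgG1, IgG2b and IgG2c were measured by ELISA with HRP-coupled anti-mouse secondaries. EC50 was taken from absorbance at 450 nm plotted against log serum concentration.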

Mus musculus [3] = species: Mus musculus; assay: Adjuvant activity in immunized C57BL/6 mouse assessed as increase in antigen specific IFNgamma production in spelnocytes at 0.3 umol treated with ovalbumin for 7 days followed by stimulation with OVA for 7 days and restimulation with OVA measured 24 to 48 hrs post OVA challenge; assay type: functional, cell-based
In short: (§3)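 C57BL/6 mice (8–12 wk) given s.c. oil-in-water emulsion (mineral oil/Tween-80/PBS 9:1:90) holding OVA 200 μg ± adjuvant 0.3 μmol; controls were OVA alone or no OVA. Footpad challenge with OVA 100 μg on day 7, spleens taken day 14. Splenocytes restimulated with OVA 10, 30 or 100 μg/mL. Cell number read at 450 nm after 3 h with a count reagent; IFN-γ and IL-17 measured by ELISA.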

Th1 = assay: Immunostimulatory activity in OT-2 TCR transgenic mouse CD4+ Th1 cells co-cultured with C57BL/6 mouse BMDM assessed as increase in IFNgamma release at 0.1 nmol after 48 hrs by ELISA; assay type: functional, cell-based
In short: (§4)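 OT-II CD4+ T cells (1×10^5) were cocultured with GM-CSF bone-marrow cells (1×10^4) on wells coated with glycolipid 0.1 nmol/well or isopropanol only, with OVA323–339 peptide at 0, 0.1 or 1 μM. Supernatant was collected after 48 h and IFN-γ and IL-17 measured by ELISA. Representative of two experiments in triplicate (±SD).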

[4] = biological target: T1, C-type lectin domain family 4 member E (Mus musculus); assay: Agonist activity at mincle in wild type C57BL/6 mouse GM-CSF derived BMDM assessed as increase in MIP2 release at 0.1 to 1 nmol after 24 hrs by sandwich ELISA; in short: as §1
[5] = biological target: T1, C-type lectin domain family 4 member E (Mus musculus); assay: Agonist activity at mincle in wild type C57BL/6 mouse GM-CSF derived BMDM assessed as increase in TNF release at 0.1 to 1 nmol after 24 hrs by sandwich ELISA; in short: as §1
[6] = biological target: T1, C-type lectin domain family 4 member E (Mus musculus); assay: Agonist activity at mouse mincle coupled with FcRgamma expressed in 2B4-NFAT-GFP reporter cells after 18 hrs by flow cytometric analysis; assay type: cell-based
In short: (§5)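 2B4 NFAT-GFP reporter cells expressing mouse or human Mincle plus FcRγ were placed on plates coated with ligand at 0.01, 0.1 or 1 nmol/well; cells expressing FcRγ only served as negative control. Ligand was coated from isopropanol, 0.05 mM, and solvent evaporated. After 18 h, cells were harvested, stained with propidium iodide and GFP read by flow cytometry. Mean of three experiments in duplicate (±SEM).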

BMDM [7] = assay: Immunostimulatory activity in mincle-/- C57BL/6 mouse GM-CSF derived BMDM assessed as increase in TNF release at […] after 24 hrs by sandwich ELISA method; assay type: functional, cell-based; in short: as §1
Th17 = assay: Immunostimulatory activity in OT-2 TCR transgenic mouse CD4+ Th17 cells co-cultured with C57BL/6 mouse BMDM assessed as increase in ovalbumin-specific IL-17 release at 0.1 nmol after 48 hrs by ELISA; assay type: functional, cell-based; in short: as §4
BMDM [8] = assay: Immunostimulatory activity in mincle-/- C57BL/6 mouse GM-CSF derived BMDM assessed as increase in IL-6 release at […] after 24 hrs by sandwich ELISA method; assay type: functional, cell-based; in short: as §1
Mus musculus [9] = species: Mus musculus; assay: Adjuvant activity in immunized C57BL/6 mouse assessed as increase in OVA-specific IgG1 production in serum at 0.3 umol treated with ovalbumin for 7 days followed by stimulation with OVA for 7 days and restimulation with OVA measured 24 to 48 hrs post OVA challenge relative to control; assay type: functional; in short: as §2
[10] = biological target: T1, C-type lectin domain family 4 member E (Mus musculus); assay: Agonist activity at mincle in wild type C57BL/6 mouse GM-CSF derived BMDM assessed as increase in IL-6 release at 0.1 to 1 nmol after 24 hrs by sandwich ELISA; in short: as §1
Mus musculus [11] = species: Mus musculus; assay: Adjuvant activity in immunized C57BL/6 mouse assessed as increase in splenocyte number at 0.3 umol treated with ovalbumin for 7 days followed by stimulation with OVA for 7 days and restimulation with OVA measured 24 to 48 hrs post OVA challenge; assay type: functional; in short: as §3
Mus musculus [12] = species: Mus musculus; assay: Adjuvant activity in immunized C57BL/6 mouse assessed as increase in OVA-specific IgG2b production in serum at 0.3 umol treated with ovalbumin for 7 days followed by stimulation with OVA for 7 days and restimulation with OVA measured 24 to 48 hrs post OVA challenge; assay type: functional
[13] = biological target: T2, C-type lectin domain family 4 member E (Homo sapiens) (UniProt Q9ULY5); assay: Binding affinity to recombinant human mincle extracellular domain fused with human IgG Fc expressed in HEK293T cells at 0.1 nmol by ELISA; assay type: cell-based; conditions: HEK-293T
T2 sequence (whole entry): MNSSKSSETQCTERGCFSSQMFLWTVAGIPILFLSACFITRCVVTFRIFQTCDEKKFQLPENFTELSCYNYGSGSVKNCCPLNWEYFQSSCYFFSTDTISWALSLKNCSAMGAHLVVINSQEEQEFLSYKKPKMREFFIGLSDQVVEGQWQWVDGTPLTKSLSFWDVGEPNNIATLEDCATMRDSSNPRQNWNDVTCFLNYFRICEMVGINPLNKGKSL

Mus musculus [14] = species: Mus musculus; assay: Adjuvant activity in immunized C57BL/6 mouse assessed as increase in IL-17 production in spelnocytes at 0.3 umol treated with ovalbumin for 7 days followed by stimulation with OVA for 7 days and restimulation with OVA measured 24 to 48 hrs post OVA challenge; assay type: functional, cell-based; in short: as §3
[15] = biological target: T2, C-type lectin domain family 4 member E (Homo sapiens); assay: Agonist activity at human mincle coupled with FcRgamma expressed in 2B4-NFAT-GFP reporter cells after 18 hrs by flow cytometric analysis; assay type: cell-based; in short: as §5
[16] = biological target: T1, C-type lectin domain family 4 member E (Mus musculus); assay: Binding affinity to recombinant mouse mincle extracellular domain fused with human IgG Fc expressed in HEK293T cells at 0.1 nmol by ELISA; assay type: cell-based; conditions: HEK-293T

CCCCCCCCCCCCCCCCCCOc1ccc(C(=O)OC[C@H]2O[C@H](O[C@H]3O[C@H](COC(=O)c4ccc(OCCCCCCCCCCCCCCCCCC)cc4O)[C@@H](O)[C@H](O)[C@H]3O)[C@H](O)[C@@H](O)[C@@H]2O)c(O)c1
active: Activity [1] | Activity (Mus musculus [2]) | Activity (Mus musculus [3]) | Activity [4] | Activity [5] | Activity [6] Dose-dependent effect | Activity (Th17) | Activity [10] | Activity (Mus musculus [11]) | Activity (Mus musculus [12]) | Activity [13] | Activity [15] Dose-dependent effect | Activity [16]
2: fold change (FC) (Mus musculus [9])
inactive: Activity (Th1) | Activity (BMDM [7]) | Activity (BMDM [8]) | Activity (Mus musculus [14])

From ChEMBL document CHEMBL4033780, “Lipidated Brartemicin Analogues Are Potent Th1-Stimulating Vaccine Adjuvants” (J Med Chem, 2018)
